Source: ChEMBL document CHEMBL3352730, “Synthesis and effects on cell viability of flavonols and 3-methyl ether derivatives on human leukemia cells” (Eur J Med Chem, 2014)
Active and inactive are the calls of the source. No cut-off for these calls is given here.

Tests used:
HL-60 [1] = test: Induction of cell cycle arrest in human HL60 cells assessed as accumulation at G2/M phase at 3 uM after 12 hrs by propidium iodide staining based flow cytometry (reference value: 18.5 +/- 0.5%); assay type: functional
HL-60 [2] = test: Induction of cell cycle arrest in human HL60 cells assessed as accumulation at G2/M phase at 1 uM after 48 hrs by propidium iodide staining based flow cytometry (reference value: 17.9 +/- 0.7%); assay type: functional
HL-60 [3] = test: Induction of cell cycle arrest in human HL60 cells assessed as accumulation at G2/M phase at 10 uM after 48 hrs by propidium iodide staining based flow cytometry (reference value: 17.9 +/- 0.7%); assay type: functional
[4] = Cytotoxicity against human HL60/MX1 cells after 72 hrs by MTT assay; assay type: functional, cell-based; settings: HL60/MX1, 72 h
Summary of the method: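 MTT colorimetric assay with 72 h continuous exposure. IC50 was fitted per experiment by non-linear regression. Values are means with SE from at least three independent experiments, each run in triplicate.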

HL-60 [5] = test: Induction of apoptosis in human HL60 cells assessed as DNA fragmentation at 30 uM after 24 hrs by ethidium bromide staining based agarose gel electrophoresis method; assay type: functional, cell-based
Summary of the method: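 HL-60 cells were treated for 24 h. Genomic DNA was extracted, run on an agarose gel, stained with ethidium bromide and viewed under UV.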

HL-60 [6] = test: Induction of cell cycle arrest in human HL60 cells assessed as accumulation at subG1 phase at 1 uM after 12 hrs by propidium iodide staining based flow cytometry (reference value: 6.1 +/- 0.5%); assay type: functional
HL-60 [7] = test: Induction of cell cycle arrest in human HL60 cells assessed as accumulation at subG1 phase at 3 uM after 24 hrs by propidium iodide staining based flow cytometry (reference value: 3.4 +/- 0.3%); assay type: functional
HL-60 [8] = test: Induction of cell cycle arrest in human HL60 cells assessed as accumulation at subG1 phase at 1 uM after 48 hrs by propidium iodide staining based flow cytometry (reference value: 3.7 +/- 0.1%); assay type: functional
HL-60 [9] = test: Induction of cell cycle arrest in human HL60 cells assessed as accumulation at subG1 phase at 3 uM after 48 hrs by propidium iodide staining based flow cytometry (reference value: 3.7 +/- 0.1%); assay type: functional
HL-60 [10] = test: Induction of cell cycle arrest in human HL60 cells assessed as accumulation at subG1 phase at 10 uM after 48 hrs by propidium iodide staining based flow cytometry (reference value: 3.7 +/- 0.1%); assay type: functional
U-937 [11] = test: Induction of cell cycle arrest in human U937 cells assessed as accumulation at subG1 phase at 3 uM after 12 hrs by propidium iodide staining based flow cytometry (reference value: 4.6 +/- 0.9%); assay type: functional
U-937 [12] = test: Induction of cell cycle arrest in human U937 cells assessed as accumulation at subG1 phase at 3 uM after 24 hrs by propidium iodide staining based flow cytometry (reference value: 3.9 +/- 0.8%); assay type: functional
U-937 [13] = test: Induction of cell cycle arrest in human U937 cells assessed as accumulation at G2/M phase at 3 uM after 12 hrs by propidium iodide staining based flow cytometry (reference value: 24.2 +/- 1.2%); assay type: functional
U-937 [14] = test: Induction of cell cycle arrest in human U937 cells assessed as accumulation at G2/M phase at 3 uM after 24 hrs by propidium iodide staining based flow cytometry (reference value: 22.8 +/- 1.6%); assay type: functional
U-937 [15] = test: Induction of apoptosis in human U937 cells assessed as pro-caspase-9 processing at 3 and 10 uM after 6 to 24 hrs by immunoblotting method; assay type: functional, cell-based
Summary of the method: (§1)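 Kinetic and dose-response experiment: cells were treated with the indicated concentrations and harvested at the indicated times. Pro-caspase-8 and -9 cleavage was detected by immunoblotting with antibodies that bind both the proenzyme and the cleaved fragments.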

U-937 [16] = test: Induction of apoptosis in human U937 cells assessed as pro-caspase-8 processing at 3 and 10 uM after 6 to 24 hrs by immunoblotting method; assay type: functional, cell-based; summary of the method: as §1
HL-60 [17] = test: Induction of apoptosis in human HL60 cells assessed as pro-caspase-9 cleavage by Western blotting method; assay type: functional, cell-based
Summary of the method: (§2)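 Cells were exposed to a range of compound concentrations and harvested at 24 h. Lysates were immunoblotted for caspase proforms and cleaved forms, and for Bcl-2 family proteins.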

HL-60 [18] = test: Induction of apoptosis in human HL60 cells assessed as pro-caspase-6 cleavage by Western blotting method; assay type: functional, cell-based; summary of the method: as §2
U-937 [19] = test: Induction of apoptosis in human U937 cells assessed as pro-caspase-3 cleavage by Western blotting method; assay type: functional, cell-based; summary of the method: as §2
HL-60 [20] = test: Induction of apoptosis in human HL60 cells assessed as pro-caspase-4 processing by Western blotting method; assay type: functional, cell-based
U-937 [21] = test: Induction of apoptosis in human U937 cells assessed as increase in caspase 8 activity using IETD-pNA substrate at 10 uM after 24 hrs; assay type: functional, cell-based
Summary of the method: (§3)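 Cells were given 10 µM for 24 h. Lysates were assayed for cleavage of DEVD-pNA (caspase-3/7), IETD-pNA (caspase-8) and LEHD-pNA (caspase-9). Results are expressed as fold over control, from three independent experiments in triplicate.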

MOLT-3 [22] = test: Induction of apoptosis in human MOLT3 cells assessed as increase in caspase 9 activity using LEHD-pNA substrate at 10 uM after 24 hrs; assay type: functional, cell-based; summary of the method: as §3
MOLT-3 [23] = test: Induction of apoptosis in human MOLT3 cells assessed as increase in caspase 8 activity using IETD-pNA substrate at 10 uM after 24 hrs; assay type: functional, cell-based; summary of the method: as §3
[24] = molecular target: MAP kinase p38 (Homo sapiens) (UniProt O15264+Q15759+Q16539+P53778); test: Increase in p38 MAPK phosphorylation in human HL60 cells at 10 to 30 uM after 2 to 6 hrs by Western blotting method; assay type: cell-based; settings: HL-60
Summary of the method: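 HL-60 cells were incubated for a time course. Extracts were immunoblotted with phospho-specific antibodies for ERK 1/2, JNK/SAPK and p38MAPK. Membranes were then stripped and reprobed for the total kinases as loading controls.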

HL-60 [25] = test: Increase in DR5 expression in human HL60 cells at 10 30 uM after 24 hrs by immunoblotting method; assay type: functional, cell-based
Summary of the method: (§4)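 HL-60 and U937 cells were treated with increasing concentrations for 24 h. Lysates were immunoblotted for TRAIL, DR4 and DR5.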

U-937 [26] = test: Increase in DR4 expression in human U937 cells at 10 30 uM after 24 hrs by immunoblotting method; assay type: functional, cell-based; summary of the method: as §4
U-937 [27] = test: Increase in DR5 expression in human U937 cells at 10 30 uM after 24 hrs by immunoblotting method; assay type: functional, cell-based; summary of the method: as §4
U-937 [28] = test: Induction of cell cycle arrest in human U937 cells assessed as accumulation at subG1 phase at 10 uM after 48 hrs by propidium iodide staining based flow cytometry (reference value: 6.7 +/- 0.3%); assay type: functional
U-937 [29] = test: Induction of cell cycle arrest in human U937 cells assessed as accumulation at G1 phase at 1 uM after 24 hrs by propidium iodide staining based flow cytometry (reference value: 49.8 +/- 1.5%); assay type: functional
U-937 [30] = test: Induction of cell cycle arrest in human U937 cells assessed as accumulation at G1 phase at 1 uM after 48 hrs by propidium iodide staining based flow cytometry (reference value: 51.9 +/- 0.9%); assay type: functional
U-937 [31] = test: Induction of cell cycle arrest in human U937 cells assessed as accumulation at G1 phase at 3 uM after 48 hrs by propidium iodide staining based flow cytometry (reference value: 51.9 +/- 0.9%); assay type: functional

For `O=c1c(O)c(-c2ccc(Br)cc2)oc2ccccc12`, which Activity (HL-60 [1]) is on record?
Its Activity is 18.2%.

And the Activity (HL-60 [2])?
The Activity was 20.8%.

What about the Activity (HL-60 [3]) of the same molecule?
Its Activity is 5.5%.

And the IC50 [4]?
Its IC50 is 6.5 µM.

And the Activity (HL-60 [5])?
Its Activity is “Active”.

What about the Activity (HL-60 [6]) of the same molecule?
The Activity was 5.6%.

What about the Activity (HL-60 [7]) of the same molecule?
Its Activity is 5.9%.

What about the Activity (HL-60 [8]) of the same molecule?
Its Activity is 3.4%.

What about the Activity (HL-60 [9]) of the same molecule?
Its Activity is 14.3%.

And the Activity (HL-60 [10])?
The Activity was 56.7%.

And the Activity (U-937 [11])?
The Activity was 3.1%.

And the Activity (U-937 [12])?
The Activity was 5.5%.

And the Activity (U-937 [13])?
The Activity was 23.9%.

And the Activity (U-937 [14])?
The Activity was 21.7%.

What about the Activity (U-937 [15]) of the same molecule?
Its Activity is “Active”.

What about the Activity (U-937 [16]) of the same molecule?
Its Activity is “Active”.

And the Activity (HL-60 [17])?
The Activity was “Active”.

What about the Activity (HL-60 [18]) of the same molecule?
The Activity was “Active”.

What about the Activity (U-937 [19]) of the same molecule?
Its Activity is “inactive”.

And the Activity (HL-60 [20])?
Its Activity is “Active”.

And the Activity (U-937 [21])?
Its Activity is “Active”.

And the Activity (MOLT-3 [22])?
The Activity was “Active”.

What about the Activity (MOLT-3 [23]) of the same molecule?
Its Activity is “Active”.

What about the Activity [24] of the same molecule?
Its Activity is “Active”.

And the Activity (HL-60 [25])?
Its Activity is “Active”.

What about the Activity (U-937 [26]) of the same molecule?
The Activity was “Active”.

And the Activity (U-937 [27])?
The Activity was “Active”.

What about the Activity (U-937 [28]) of the same molecule?
Its Activity is 45.7%.

And the Activity (U-937 [29])?
Its Activity is 47.4%.

What about the Activity (U-937 [30]) of the same molecule?
Its Activity is 49%.

And the Activity (U-937 [31])?
Its Activity is 38.5%.
